From ChEMBL document CHEMBL1122961 (J Med Chem, 1985)
Blank lines part the entries; values can stand above or below the molecule they belong to. Active and inactive are the calls of the source. No cut-off for these calls is given here.

What was measured:
[1] = biological target: T1, Adrenergic receptor alpha-1 (Rattus norvegicus, UniProt P15823+P23944+P43140); assay: In vitro inhibitory activity against alpha-1 adrenergic receptor from whole rat brain using [3H]WB-4101 as radioligand
T1 sequence (P15823 whole entry): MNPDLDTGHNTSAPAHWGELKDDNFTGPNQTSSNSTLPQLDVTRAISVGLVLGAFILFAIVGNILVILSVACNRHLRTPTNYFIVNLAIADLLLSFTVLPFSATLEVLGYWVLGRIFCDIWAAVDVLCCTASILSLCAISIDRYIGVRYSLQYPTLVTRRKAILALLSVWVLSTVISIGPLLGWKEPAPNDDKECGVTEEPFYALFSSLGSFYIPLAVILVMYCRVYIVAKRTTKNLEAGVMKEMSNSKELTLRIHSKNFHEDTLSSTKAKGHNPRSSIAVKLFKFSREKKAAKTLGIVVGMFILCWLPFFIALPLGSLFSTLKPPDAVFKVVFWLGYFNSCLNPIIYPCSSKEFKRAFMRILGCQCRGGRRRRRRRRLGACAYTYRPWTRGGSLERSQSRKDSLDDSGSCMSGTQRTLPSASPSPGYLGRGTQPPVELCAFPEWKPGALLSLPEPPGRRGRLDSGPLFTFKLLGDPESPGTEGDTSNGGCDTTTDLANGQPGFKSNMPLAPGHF
T1 sequence (P23944 whole entry): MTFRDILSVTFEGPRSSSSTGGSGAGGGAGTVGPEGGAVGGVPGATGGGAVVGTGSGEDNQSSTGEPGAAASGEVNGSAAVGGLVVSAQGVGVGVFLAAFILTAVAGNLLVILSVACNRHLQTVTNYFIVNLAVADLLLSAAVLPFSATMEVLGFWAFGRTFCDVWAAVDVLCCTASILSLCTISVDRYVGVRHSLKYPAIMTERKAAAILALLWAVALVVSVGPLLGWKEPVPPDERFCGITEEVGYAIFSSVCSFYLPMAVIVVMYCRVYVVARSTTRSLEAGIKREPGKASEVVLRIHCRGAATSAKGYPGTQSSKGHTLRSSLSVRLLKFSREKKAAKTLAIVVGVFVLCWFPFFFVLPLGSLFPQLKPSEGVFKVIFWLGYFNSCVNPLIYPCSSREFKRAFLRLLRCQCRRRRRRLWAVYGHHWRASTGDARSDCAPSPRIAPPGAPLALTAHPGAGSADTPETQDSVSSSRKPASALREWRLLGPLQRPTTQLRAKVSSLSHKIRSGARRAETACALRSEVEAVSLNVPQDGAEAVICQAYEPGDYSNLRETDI
T1 sequence (P43140 whole entry): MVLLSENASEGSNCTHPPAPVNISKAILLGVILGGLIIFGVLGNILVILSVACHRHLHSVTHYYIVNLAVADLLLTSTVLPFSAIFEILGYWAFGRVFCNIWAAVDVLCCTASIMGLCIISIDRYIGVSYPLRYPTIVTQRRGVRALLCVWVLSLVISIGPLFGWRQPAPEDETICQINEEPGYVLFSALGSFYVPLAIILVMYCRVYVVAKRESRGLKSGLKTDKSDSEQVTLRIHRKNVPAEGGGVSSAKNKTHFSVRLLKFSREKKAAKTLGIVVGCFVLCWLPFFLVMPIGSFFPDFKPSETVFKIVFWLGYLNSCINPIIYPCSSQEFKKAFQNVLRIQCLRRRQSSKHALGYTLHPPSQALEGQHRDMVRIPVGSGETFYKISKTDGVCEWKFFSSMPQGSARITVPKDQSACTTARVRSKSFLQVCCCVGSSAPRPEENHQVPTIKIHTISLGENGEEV
Outline: (§1)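 Displacement binding on brain homogenates as earlier described; four to six test concentrations typically, each incubated in triplicate. IC50 in nM derived by appropriately weighted regression analysis.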

[2] = test system: Rattus norvegicus; assay: In vivo inhibitory against lactation in female rat after peroral administration; type: functional; conditions: po, read-out: ID50 (the source's name)
Outline: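 […] rats dosed once daily from day 5 to 8. Nursing behaviour checked daily; dams losing more than two pups excluded.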

[3] = biological target: T2, Dopamine receptor (Bos taurus, UniProt Q95136+P20288); assay: In vitro inhibitory activity against dopamine receptor from calf caudate using [3H]spiperone as radioligand; type: protein assay; outline: as §1
[4] = test system: Rattus norvegicus; assay: In vivo inhibitory activity against ovum implantation in female rat after subcutaneous administration; type: functional; conditions: sc, read-out: ID50 (the source's name)
Outline: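 Adult proestrus Ivanovas female rats mated with fertile males; sperm-positive females randomised next morning (day 1), 4-10 per group. Single subcutaneous dose on day 5; killed day 12, uteri inspected for fetuses or implantation sites, absence counted as inhibition.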

[5] = biological target: Serotonin (5-HT) receptor; assay: In vitro inhibitory activity against serotonin receptor from rat frontal cortex using [3H]spiperone as radioligand; type: tissue-based
[6] = biological target: Serotonin (5-HT) receptor; assay: In vitro inhibitory activity against serotonin receptor from whole rat brain using [3H]5-HT as radioligand
[7] = biological target: T2, Dopamine receptor; assay: In vitro inhibitory activity against dopamine receptor from calf caudate using [3H]dopamine as radioligand; type: protein assay; outline: as §1
[8] = biological target: T3, Adrenergic receptor alpha-2 (Rattus norvegicus, UniProt P22086+P19328+P22909); assay: In vitro inhibitory activity against alpha-2 adrenergic receptor from rat brain minus cerebellum using [3H]clonidine as radioligand; type: tissue-based; outline: as §1
T3 sequence (P22086 whole entry): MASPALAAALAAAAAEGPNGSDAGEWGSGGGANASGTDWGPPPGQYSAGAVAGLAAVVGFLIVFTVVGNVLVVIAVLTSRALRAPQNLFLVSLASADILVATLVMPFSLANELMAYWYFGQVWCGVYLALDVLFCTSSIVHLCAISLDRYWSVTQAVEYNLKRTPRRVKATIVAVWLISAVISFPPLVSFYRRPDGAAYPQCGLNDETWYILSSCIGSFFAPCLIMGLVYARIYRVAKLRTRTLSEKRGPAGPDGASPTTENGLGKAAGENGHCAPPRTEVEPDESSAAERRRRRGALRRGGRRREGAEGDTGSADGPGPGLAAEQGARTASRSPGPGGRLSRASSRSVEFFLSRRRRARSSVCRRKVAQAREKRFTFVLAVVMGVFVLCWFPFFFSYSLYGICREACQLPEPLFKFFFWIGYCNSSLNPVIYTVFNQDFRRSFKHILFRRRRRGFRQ
T3 sequence (P19328 whole entry): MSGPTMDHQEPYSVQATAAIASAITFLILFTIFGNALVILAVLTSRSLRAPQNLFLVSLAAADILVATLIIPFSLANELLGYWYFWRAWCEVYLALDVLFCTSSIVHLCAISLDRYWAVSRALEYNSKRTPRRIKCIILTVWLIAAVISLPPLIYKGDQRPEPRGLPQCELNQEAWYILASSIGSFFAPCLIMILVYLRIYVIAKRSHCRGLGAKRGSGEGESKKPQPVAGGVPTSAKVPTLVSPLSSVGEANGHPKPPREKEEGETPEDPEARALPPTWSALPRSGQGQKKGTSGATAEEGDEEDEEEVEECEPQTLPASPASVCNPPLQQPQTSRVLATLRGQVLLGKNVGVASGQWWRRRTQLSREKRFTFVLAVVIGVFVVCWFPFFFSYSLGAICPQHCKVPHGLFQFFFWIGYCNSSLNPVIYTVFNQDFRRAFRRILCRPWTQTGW
T3 sequence (P22909 whole entry): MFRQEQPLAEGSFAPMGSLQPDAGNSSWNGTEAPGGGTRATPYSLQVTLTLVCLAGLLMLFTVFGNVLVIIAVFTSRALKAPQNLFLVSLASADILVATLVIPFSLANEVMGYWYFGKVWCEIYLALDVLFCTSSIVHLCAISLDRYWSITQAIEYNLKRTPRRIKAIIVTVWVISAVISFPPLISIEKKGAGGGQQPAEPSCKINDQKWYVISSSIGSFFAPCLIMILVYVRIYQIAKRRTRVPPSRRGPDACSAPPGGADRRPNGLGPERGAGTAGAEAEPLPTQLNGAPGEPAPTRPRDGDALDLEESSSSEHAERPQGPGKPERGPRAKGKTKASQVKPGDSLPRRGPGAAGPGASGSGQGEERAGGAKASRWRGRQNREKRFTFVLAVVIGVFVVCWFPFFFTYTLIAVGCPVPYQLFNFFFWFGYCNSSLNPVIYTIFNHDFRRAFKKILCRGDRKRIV

[9] = test system: Rattus norvegicus; assay: In vivo inhibitory activity against basal prolactin in male rat after subcutaneous administration; type: functional; conditions: sc, read-out: ID50 (the source's name)
Outline: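 Male rats given one subcutaneous injection and decapitated 4 h later; trunk blood serum collected. One to three groups of three rats per dose, sera of three rats pooled equally. Prolactin measured by double-antibody RIA, expressed against NIH rat Prl RP-1 standard. Dose giving 50% serum prolactin reduction estimated graphically.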

[10] = test system: Rattus norvegicus; assay: In vivo inhibitory activity against ovum implantation in female rat after subcutaneous administration; i = No effect; type: functional, organism-based
Outline: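 Adult proestrus Ivanovas female rats paired with males of proven fertility; sperm-positive next morning (day 1), randomised 4-10 per group. Single sc dose on day 5; killed day 12, uteri inspected for fetuses or implantation sites, none counting as inhibited.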

[11] = test system: Rattus norvegicus; assay: In vivo against inhibitory against lactation in female rat after peroral administration; i = No effect; type: functional, organism-based

Compound: CCCN1C[C@@H](CSC)C[C@@H]2Cc3c(O)cccc3C[C@H]21
- IC50 [1]: 640 nM
- ED50 [2]: 0.058 mg/kg
- IC50 [3]: 60 nM
- ED50 [4]: 0.018 mg/kg
- IC50 [5]: 720 nM
- IC50 [6]: 2000 nM
- IC50 [7]: 22 nM
- IC50 [8]: 250 nM
- ED50 [9]: 0.004 mg/kg

- IC50 [6]: > 10000 nM
Compound: CN1CCc2cccc3c2[C@H]1Cc1ccc(O)c(O)c1-3 [APOMORPHINE]
- ID50 [10]: inactive
- ID50 [11]: inactive

Compound: CCN(CC)S(=O)(=O)N[C@H]1C[C@@H]2c3cccc4[nH]cc(c34)C[C@H]2N(C)C1 [ETISULERGINE]
- ED50 [2]: 0.19 mg/kg
- ED50 [4]: 0.028 mg/kg
- IC50 [6]: > 5000 nM

Compound: CCCN1C[C@H](CSC)C[C@@H]2c3cccc4[nH]cc(c34)C[C@H]21 [PERGOLIDE]
- IC50 [1]: 550 nM
- ED50 [4]: 0.021 mg/kg
- IC50 [5]: 140 nM
- IC50 [6]: 385 nM
- ED50 [9]: 0.0013 mg/kg

Compound: CCCN1CC(NS(=O)(=O)N(CC)CC)CC2Cc3c(O)cccc3CC21 (stereo not drawn) [QUINAGOLIDE]
- ED50 [2]: 0.03 mg/kg
- ED50 [4]: 0.017 mg/kg
- ED50 [9]: 0.005 mg/kg
